# Source: ChEMBL document CHEMBL3112405, “A-ring modified betulinic acid derivatives as potent cancer preventive agents” (Bioorg Med Chem Lett, 2014)
# Assays:
# Raji [1] = test: Chemopreventive activity in human Raji cells assessed as inhibition of TPA-induced EBV-early antigen activation by measuring EBV-EA positive cells at 100 molar ratio/20 ng/ml of TPA after 48 hrs by immunofluorescence analysis; format: cell-based; parameters: scale not given: the % may be the effect or the level left; settings: human gammaherpesvirus 4
# How it was run: (§1)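 Raji cells (EBV genome-carrying, Burkitt's lymphoma-derived, virus non-producer), grown in RPMI-1640 with 10% FBS. Cells were incubated 48 h at 37 °C with n-butyric acid (4 mM), TPA ([…] = 20 ng, in DMSO) and test compound in DMSO at 10–1000 mol ratio/TPA. EBV-EA-positive cells were detected by indirect immunofluorescence using NPC patient serum, with at least 500 cells counted. Triplicates were run, expressed relative to the butyrate+TPA control (100%). Viability was checked by Trypan blue.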
# Raji [2] = test: Chemopreventive activity in human Raji cells assessed as inhibition of TPA-induced EBV-early antigen activation by measuring EBV-EA positive cells at 500 molar ratio/20 ng/ml of TPA after 48 hrs by immunofluorescence analysis; format: cell-based; parameters: scale not given: the % may be the effect or the level left; settings: human gammaherpesvirus 4; how it was run: as §1
# Raji [3] = test: Chemopreventive activity in human Raji cells assessed as inhibition of TPA-induced EBV-early antigen activation by measuring EBV-EA positive cells at 10 molar ratio/20 ng/ml of TPA after 48 hrs by immunofluorescence analysis; format: cell-based; parameters: scale not given: the % may be the effect or the level left; settings: human gammaherpesvirus 4
# How it was run: (§2)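 Raji cells (EBV genome-carrying, virus non-producer; cultured in RPMI-1640 with 10% FBS) incubated 48 h at 37 °C with n-butyric acid (4 mM), TPA ([…] = 20 ng) and test compounds in DMSO. EBV-EA positive cells were detected by indirect immunofluorescence with NPC patient serum, counting ≥500 cells, triplicate. Results were expressed relative to the butyric acid+TPA control (100%). Viability was checked by Trypan blue.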
# [4] = Chemopreventive activity in human Raji cells assessed as molar ratio of compound required to inhibit 50% of control of inhibition of TPA-induced EBV-early antigen activation after 48 hrs by immunofluorescence analysis; format: cell-based, human gammaherpesvirus 4; how it was run: as §2
# Raji [5] = test: Chemopreventive activity in human Raji cells assessed as inhibition of TPA-induced EBV-early antigen activation by measuring EBV-EA positive cells at 1000 molar ratio/20 ng/ml of TPA after 48 hrs by immunofluorescence analysis relative to control; format: cell-based; parameters: scale not given: the % may be the effect or the level left; settings: human gammaherpesvirus 4; how it was run: as §1
# Mus musculus [6] = organism: Mus musculus; test: Inhibition of DMBA-TPA-induced carcinogenesis in mouse skin assessed as reduction of number of papilloma at 85 nmol after 8 weeks relative to control; format: functional; parameters: scale not given: the % may be the effect or the level left
# How it was run: (§3)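 Two-stage mouse skin model. Initiation used DMBA (390 nmol). Promotion used TPA (1.7 nmol) twice weekly, starting 1 week after initiation. Test compound (85 nmol) was given with TPA. Papilloma incidence (% of mice bearing papillomas) and average papillomas per mouse were monitored over 20 weeks against a TPA-alone control.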
# Mus musculus [7] = organism: Mus musculus; test: Inhibition of DMBA-TPA-induced carcinogenesis in mouse skin assessed as reduction of number of papilloma at 85 nmol after 11 weeks relative to control; format: functional; parameters: scale not given: the % may be the effect or the level left; how it was run: as §3
Compound,Activity (Raji [1]) [%],Activity (Raji [2]) [%],Activity (Raji [3]) [%],IC50 [4] [molar ratio],Activity (Raji [5]) [%],Activity (Mus musculus [6]) [%],Activity (Mus musculus [7]) [%]
COc1cc(/C=C/C(=O)CC(=O)/C=C/c2ccc(O)c(OC)c2)ccc1O [CURCUMIN],81.7,22.8,100,341,0,–,–
COC(=O)CC[C@]1(C)[C@H]2CC[C@@H]3[C@H]4[C@H](C(C)C)CC[C@]4(C(=O)NCCCCCCCNC(C)=O)CC[C@@]3(C)[C@]2(C)CC[C@H]1C(C)COC(C)=O (stereo partly drawn),79.4,56,100,490,7.8,–,–
COC(=O)CC[C@]1(C)[C@H]2CC[C@@H]3[C@H]4[C@H](C(C)C)CC[C@]4(C(=O)O)CC[C@@]3(C)[C@]2(C)CC[C@H]1C(C)COC(=O)CC(C)(C)C(=O)O (stereo partly drawn),71.3,36.4,100,386,3.7,–,–
CC(=O)NCCCCCCCNC(=O)[C@]12CC[C@@H](C(C)C)[C@@H]1[C@H]1CC[C@@H]3[C@@](C)(CCC(=O)O)[C@H](C(C)CO)CC[C@@]3(C)[C@]1(C)CC2 (stereo partly drawn),77.5,52.1,100,471,6.6,–,–
C=C(C)[C@@H]1CC[C@]2(C)[C@H](CC[C@@H]3[C@H]4[C@H](C(C)C)CC[C@]4(C(=O)O)CC[C@]32C)[C@@]1(C)CCC(=O)O,65.1,26.6,91.6,295,0,0,10
COC(=O)CC[C@]1(C)[C@H]2CC[C@@H]3[C@H]4[C@H](C(C)C)CC[C@]4(C(=O)O)CC[C@@]3(C)[C@]2(C)CC[C@H]1C(C)CO (stereo partly drawn),68.1,31.6,96.3,323,0,0,10
C=C(C)[C@@H]1CC[C@]2(C(=O)O)CC[C@]3(C)[C@H](CC[C@@H]4[C@@]5(C)CC[C@H](OC(=O)CC(C)(C)C(=O)O)C(C)(C)[C@@H]5CC[C@]43C)[C@@H]12 [BEVIRIMAT],74.2,36.1,–,396,6.1,–,–
C=C(C)[C@@H]1CC[C@]2(C)[C@H](CC[C@@H]3[C@H]4[C@H](C(C)C)CC[C@]4(C(=O)NCCCCCCCNC(C)=O)CC[C@]32C)[C@@]1(C)CCC(=O)OC,77.2,54.4,100,479,7.1,–,–
C=C(C)[C@@H]1CC[C@]2(C)[C@H](CC[C@@H]3[C@H]4[C@H](C(C)C)CC[C@]4(C(=O)NCCCCCCCNC(C)=O)CC[C@]32C)[C@@]1(C)CCC(=O)O,76.3,50.2,100,460,6.7,–,–
C=C(C)[C@@H]1CC[C@]2(C)[C@H](CC[C@@H]3[C@H]4[C@H](C(C)C)CC[C@]4(C(=O)O)CC[C@]32C)[C@@]1(C)CCC(=O)OC,66.9,29.1,94.2,311,0,–,–
CC(=O)NCCCCCCCNC(=O)[C@]12CC[C@@H](C(C)C)[C@@H]1[C@H]1CC[C@@H]3[C@@](C)(CCC(=O)O)[C@H](C(C)COC(=O)CC(C)(C)C(=O)O)CC[C@@]3(C)[C@]1(C)CC2 (stereo partly drawn),81.3,57.2,100,501,11.3,–,–
CC(=O)NCCCCCCCNC(=O)[C@]12CC[C@@H](C(C)C)[C@@H]1[C@H]1CC[C@@H]3[C@@]4(C)CCC(=O)OC(C)(C)[C@@H]4CC[C@@]3(C)[C@]1(C)CC2,83.2,61.4,100,523,15.3,–,–
COC(=O)CC[C@]1(C)[C@H]2CC[C@@H]3[C@H]4[C@H](C(C)C)CC[C@]4(C(=O)O)CC[C@@]3(C)[C@]2(C)CC[C@H]1C(C)COC(C)=O (stereo partly drawn),68.8,33.8,98.2,335,0,–,–
